Data taken from ChEMBL document CHEMBL2375233, “Cytotoxic phorbol esters of Croton tiglium” (J Nat Prod, 2013).

What follows are compounds tested on SNU-387 (assay: Cytotoxicity against human SNU387 cells after 48 hrs by MTT assay). Conditions: SNU-387, 48 h.
Assay type: functional, cell-based
Summary of the method: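 SNU387 hepatoma cells (Shanghai Cell Bank) grown in RPMI1640 with 10% FBS, seeded in 96-well plates and exposed to test compounds at various concentrations for 48 h. Viability read by MTT, absorbance at 570 nm. IC50 calculated from concentration-response; samples assayed in triplicate, paclitaxel as positive control.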

Point of comparison: `CC(=O)O[C@H]1C(=O)[C@@]2(C)[C@H]([C@H](OC(=O)c3ccccc3)[C@]3(O)C[C@H](OC(=O)[C@H](O)[C@@H](NC(=O)c4ccccc4)c4ccccc4)C(C)=C1C3(C)C)[C@]1(OC(C)=O)CO[C@@H]1C[C@@H]2O` [PACLITAXEL], IC50 0.27 µM. Against it:
- C/C=C(\C)C(=O)O[C@@H]1[C@@H](C)[C@]2(O)[C@@H]3C=C(C)C(=O)[C@@H]3CC(CO)=C[C@H]2[C@@H]2C(C)(C)[C@]12OC(=O)C(C)CC (stereo not given in full) — higher, > 10 µM
- C/C=C(\C)C(=O)O[C@@H]1[C@@H](C)[C@]2(O)[C@@H]3C=C(C)C(=O)[C@@H]3CC(CO)=C[C@H]2[C@@H]2C(C)(C)[C@]12OC(=O)C(C)C — higher, > 10 µM
- C/C=C(\C)C(=O)O[C@@]12[C@H](OC(=O)C(C)CC)[C@@H](C)[C@@]3(O)[C@@H](C=C(CO)C[C@]4(O)C(=O)C(C)=C[C@@H]34)[C@@H]1C2(C)C (stereo not given in full) — higher, > 10 µM
- C/C=C(\C)C(=O)O[C@@H]1[C@@H](C)[C@]2(O)[C@@H]3C=C(C)C(=O)[C@@H]3CC(CO)=C[C@H]2[C@@H]2C(C)(C)[C@]12OC(=O)CCCCCCCCC — higher, > 10 µM
- C/C=C(\C)C(=O)O[C@@H]1[C@@H](C)[C@]2(O)[C@@H]3C=C(C)C(=O)[C@@H]3CC(CO)=C[C@H]2[C@@H]2C(C)(C)[C@]12OC(=O)Cc1ccccc1 — higher, > 10 µM
- C/C=C(\C)C(=O)O[C@@H]1[C@@H](C)[C@@]2(O)[C@@H](C=C(CO)C[C@]3(O)C(=O)C(C)=C[C@@H]23)[C@@H]2C(C)(C)[C@]12OC(=O)C(C)C — higher, > 10 µM
- C/C=C(\C)C(=O)O[C@@H]1[C@@H](C)[C@@]2(O)[C@@H](C=C(CO)C[C@]3(O)C(=O)C(C)=C[C@@H]23)[C@@H]2C(C)(C)[C@]12OC(=O)CC — higher, > 10.2 µM
- CCCCC/C=C\C/C=C\CCCCCCCC(=O)OCC1=C[C@H]2[C@@H]3C(C)(C)[C@]3(OC(C)=O)[C@H](O)[C@@H](C)[C@]2(O)[C@@H]2C=C(C)C(=O)[C@@]2(O)C1 — 13-fold higher, 3.4 µM
- CCCCC/C=C\C/C=C\CCCCCCCC(=O)OCC1=C[C@H]2[C@@H]3C(C)(C)[C@]3(OC(C)=O)[C@H](O)[C@@H](C)[C@]2(O)[C@@H]2C=C(C)C(=O)[C@@H]2C1 — 30-fold higher, 8.1 µM
- CCCCCCCC/C=C\CCCCCCCC(=O)OCC1=C[C@H]2[C@@H]3C(C)(C)[C@]3(OC(C)=O)[C@H](O)[C@@H](C)[C@]2(O)[C@@H]2C=C(C)C(=O)[C@@H]2C1 — 24-fold higher, 6.6 µM
- CCCCCCCCCCCC(=O)O[C@@]12[C@H](OC(C)=O)[C@@H](C)[C@@]3(O)[C@@H](C=C(CO)C[C@]4(O)C(=O)C(C)=C[C@@H]34)[C@@H]1C2(C)C — higher, > 10 µM
- CCCCCCCCCCCCCC(=O)O[C@@H]1[C@@H](C)[C@@]2(O)[C@@H](C=C(CO)C[C@]3(O)C(=O)C(C)=C[C@@H]23)[C@@H]2C(C)(C)[C@]12OC(C)=O [PHORBOL MYRISTATE ACETATE] — higher, > 10 µM
- CCCCCCCCCCCC(=O)O[C@@]12[C@H](OC(=O)C(C)CC)[C@@H](C)[C@@]3(O)[C@@H](C=C(CO)C[C@]4(O)C(=O)C(C)=C[C@@H]34)[C@@H]1C2(C)C (stereo not given in full) — higher, > 10 µM
- CCCCCCCC/C=C\CCCCCCCC(=O)OCC1=C[C@H]2[C@@H]3C(C)(C)[C@]3(OC(C)=O)[C@H](O)[C@@H](C)[C@]2(O)[C@@H]2C=C(C)C(=O)[C@@]2(O)C1 — 4.4-fold higher, 1.2 µM
- CCCCCCCCCCCCCCCC(=O)O[C@@H]1[C@@H](C)[C@@]2(O)[C@@H](C=C(CO)C[C@]3(O)C(=O)C(C)=C[C@@H]23)[C@@H]2C(C)(C)[C@]12OC(C)=O — higher, > 10 µM
- CCCCCCCCCC(=O)O[C@@]12[C@H](OC(C)=O)[C@@H](C)[C@@]3(O)[C@@H](C=C(CO)C[C@]4(O)C(=O)C(C)=C[C@@H]34)[C@@H]1C2(C)C — higher, > 10 µM
- C/C=C(\C)C(=O)O[C@@H]1[C@@H](C)[C@]2(O)[C@@H]3C=C(C)C(=O)[C@@H]3CC(CO)=C[C@H]2[C@@H]2C(C)(C)[C@]12OC(C)=O — higher, > 10 µM
- CCC(C)C(=O)O[C@@H]1[C@@H](C)[C@@]2(O)[C@@H](C=C(CO)C[C@]3(O)C(=O)C(C)=C[C@@H]23)[C@@H]2C(C)(C)[C@]12OC(=O)C(C)C (stereo not given in full) — higher, > 10 µM
- C/C=C(\C)C(=O)O[C@@H]1[C@@H](C)[C@@]2(O)[C@@H](C=C(CO)C[C@]3(O)C(=O)C(C)=C[C@@H]23)[C@@H]2C(C)(C)[C@]12OC(=O)C(C)CC (stereo not given in full) — 32-fold higher, 8.7 µM
